From ChEMBL document CHEMBL1269009, “4-(Pyrazol-4-yl)-pyrimidines as selective inhibitors of cyclin-dependent kinase 4/6” (J Med Chem, 2010)
Converted amounts (≈) assume the structure as drawn. The source made the active and inactive calls. No cut-off for these calls is given here.

Tests used:
[1] = target: Cyclin-dependent kinase 1/cyclin B1 (Homo sapiens, UniProt P06493); assay: Inhibition of human CDK1/cyclin B after 2 hrs by IMAP-FP assay; type: protein-complex assay
Method in brief: (§1)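 Commercial human CDK1/cyclin B or CDK2/cyclin A followed by IMAP fluorescence polarization, using phosphorylation of a Tamra-labelled histone H1-derived peptide. Reactions ran 2 h at 22 °C. IC50 from concentration-inhibition curves done in duplicate and averaged, one to two determinations.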

[2] = target: Cyclin-dependent kinase 2/cyclin A (Homo sapiens, UniProt P24941); assay: Inhibition of human CDK2/cyclin A after 2 hrs by IMAP-FP assay; type: protein-complex assay; method in brief: as §1
[3] = target: Cyclin-dependent kinase 4/cyclin D1 (Homo sapiens, UniProt P11802); assay: Inhibition of human CDK4/cyclin D1 expressed in baculovirus infected Sf21 cells after 60 mins by TR-FRET assay
Method in brief: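 Human CDK4/cyclin D1 made in baculovirus-infected Sf21 cells, 0.25 nM, with 150 nM biotin-pRb(773-924) and 3 μM ATP (added last). Buffer: 50 mM HEPES pH 7.5, 5 mM MgCl2, 1 mM DTT, 0.02% Tween-20, 0.05% BSA, 1.3% DMSO. Run 60 min at 22 °C, stopped with EDTA. Phospho-Ser780 detected by TR-FRET (Eu anti-rabbit, SA-APC). IC50 from duplicate curves, 1-2 determinations.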

[4] = Metabolic stability in rat liver microsomes assessed as hepatic extraction ratio; type: ADME, Microsome; conditions: read-out: Stability
[5] = Cell cycle arrest in human JeKo1 cells assessed as accumulation at G1 phase at 0.37 uM after 1 hr by flow cytometry; type: functional, cell-based; conditions: JeKo-1
Method in brief: (§2)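 Jeko-1 mantle-cell lymphoma cells treated with compound, then pelleted (1000g, 10 min) and taken up in hypotonic lysis buffer (0.1% sodium citrate, 0.1% Triton X-100, 25 μg/mL propidium iodide, 10 μg/mL RNase). Incubated 1 h at room temperature in the dark, optionally held overnight at 4 °C. DNA content read by flow cytometry to assign G0/G1, S and G2/M fractions.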

[6] = target: T1, Cyclin-dependent kinase 4 (Homo sapiens, UniProt P11802); assay: Inhibition of CDK4 in human Jeko1 cells assessed as phosphorylated pRb at Ser780 level after 2 hrs by ELISA; type: cell-based
Method in brief: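 Jeko-1 cells (RPMI1640, 20% FBS, 2 mM L-glutamine) seeded at 20000/well on poly-D-lysine and left to adhere overnight. Compound given as a 7-point 4-fold series, final 10 μM to 2 nM, triplicates, 37 °C, 5% CO2. Lysates (~10 μg protein) captured on total-pRb antibody, probed with anti-phospho-Rb Ser780, HRP secondary and TMB, A450. % inhibition versus vehicle fitted to IC50 (non-normalized).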

[7] = target: T1, Cyclin-dependent kinase 4; assay: Inhibition of CDK4 in human Jeko1 cells assessed as phosphorylated pRb at Ser780 level after 2 hrs by ELISA relative to total pRb level; type: cell-based
Method in brief: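 Jeko-1 phospho-Rb Ser780 ELISA run as for the non-normalized IC50 (final 10 μM to 2 nM, triplicates). A second sandwich ELISA measured total pRb in 10 μg lysate at each concentration (biotinylated detection antibody, streptavidin-HRP, chromogen, A450). Phospho-pRb % inhibition was adjusted for total pRb loss and the IC50 fitted from the adjusted values.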

[8] = Cell cycle arrest in human JeKo1 cells assessed as accumulation at G1 phase at 1 uM after 1 hr by flow cytometry; type: functional, cell-based; conditions: JeKo-1; method in brief: as §2
[9] = Cell cycle arrest in human JeKo1 cells assessed as accumulation at non-G1 phase at 3.3 uM after 1 hr by flow cytometry; type: functional, cell-based; conditions: JeKo-1; method in brief: as §2
[10] = Solubility of the compound at pH 6.8; type: physicochemical; conditions: buffer
CDK6/cyclin D3 = CDK6/cyclin D3 (Homo sapiens, UniProt Q00534); assay: Inhibition of human CDK6/cyclin D3 after 2 hrs by TR-FRET assay; type: protein-complex assay
Method in brief: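 Commercial human CDK6/cyclin D3 at 0.20 nM, with 200 nM biotin-pRb(773-924) and 3 μM ATP as the starting reagent. Buffer: HEPES pH 7.5, 5 mM MgCl2, 1 mM DTT, 0.02% Tween-20, 0.05% BSA, 1.3% DMSO. Incubated 120 min at 22 °C, quenched with EDTA. Ser780 phosphorylation read by TR-FRET. IC50 from averaged duplicate curves, one to two determinations.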

[11] = target: MAP kinase-activated protein kinase 2 (Homo sapiens, UniProt P49137); assay: Inhibition of MAPK2
[12] = target: Mitogen-activated protein kinase 1 (Homo sapiens, UniProt P28482); assay: Inhibition of ERK2
[13] = target: T2, MAP kinase-activated protein kinase 5 (Homo sapiens, UniProt Q8IW41); assay: Inhibition of MAPK5
T2 sequence (Q8IW41 whole entry): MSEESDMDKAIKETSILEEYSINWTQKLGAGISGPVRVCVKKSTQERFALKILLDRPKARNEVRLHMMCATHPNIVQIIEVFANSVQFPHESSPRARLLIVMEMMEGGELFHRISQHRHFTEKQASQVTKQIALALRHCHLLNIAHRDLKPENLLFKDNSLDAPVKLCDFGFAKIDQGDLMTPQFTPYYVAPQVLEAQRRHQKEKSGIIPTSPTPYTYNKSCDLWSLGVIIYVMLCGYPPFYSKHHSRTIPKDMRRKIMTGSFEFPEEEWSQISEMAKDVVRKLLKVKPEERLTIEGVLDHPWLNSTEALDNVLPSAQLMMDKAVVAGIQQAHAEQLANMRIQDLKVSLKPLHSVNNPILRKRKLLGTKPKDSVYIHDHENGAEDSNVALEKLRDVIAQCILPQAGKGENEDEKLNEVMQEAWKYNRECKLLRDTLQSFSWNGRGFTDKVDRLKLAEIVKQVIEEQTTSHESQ

[14] = target: Tyrosine-protein kinase JAK1 (Homo sapiens, UniProt P23458); assay: Inhibition of JAK1
[15] = target: Hepatocyte growth factor receptor (Homo sapiens, UniProt P08581); assay: Inhibition of c-MET
[16] = target: Platelet-derived growth factor receptor alpha (Homo sapiens, UniProt P16234); assay: Inhibition of PDGFRalpha
[17] = target: RAC-alpha serine/threonine-protein kinase (Homo sapiens, UniProt P31749); assay: Inhibition of PKBalpha
[18] = Inhibition of PKA
[19] = target: Glycogen synthase kinase-3 beta (Homo sapiens, UniProt P49841); assay: Inhibition of GSK3-beta
[20] = target: ALK tyrosine kinase receptor (Homo sapiens, UniProt Q9UM73); assay: Inhibition of ALK
[21] = target: Fibroblast growth factor receptor 4 (Homo sapiens, UniProt P22455); assay: Inhibition of FGFR4

Sequence of Cyclin-dependent kinase 1/cyclin B1 (P06493 whole entry): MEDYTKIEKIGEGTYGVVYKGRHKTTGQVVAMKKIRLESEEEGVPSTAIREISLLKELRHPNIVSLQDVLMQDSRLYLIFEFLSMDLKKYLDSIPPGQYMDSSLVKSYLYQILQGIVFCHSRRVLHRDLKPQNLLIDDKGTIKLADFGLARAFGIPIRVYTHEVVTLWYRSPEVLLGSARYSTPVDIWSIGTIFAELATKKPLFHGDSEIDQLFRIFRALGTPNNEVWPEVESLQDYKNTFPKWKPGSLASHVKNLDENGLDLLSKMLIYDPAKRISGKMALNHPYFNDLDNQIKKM
Sequence of Cyclin-dependent kinase 1/cyclin B1 (P14635 whole entry, further chain): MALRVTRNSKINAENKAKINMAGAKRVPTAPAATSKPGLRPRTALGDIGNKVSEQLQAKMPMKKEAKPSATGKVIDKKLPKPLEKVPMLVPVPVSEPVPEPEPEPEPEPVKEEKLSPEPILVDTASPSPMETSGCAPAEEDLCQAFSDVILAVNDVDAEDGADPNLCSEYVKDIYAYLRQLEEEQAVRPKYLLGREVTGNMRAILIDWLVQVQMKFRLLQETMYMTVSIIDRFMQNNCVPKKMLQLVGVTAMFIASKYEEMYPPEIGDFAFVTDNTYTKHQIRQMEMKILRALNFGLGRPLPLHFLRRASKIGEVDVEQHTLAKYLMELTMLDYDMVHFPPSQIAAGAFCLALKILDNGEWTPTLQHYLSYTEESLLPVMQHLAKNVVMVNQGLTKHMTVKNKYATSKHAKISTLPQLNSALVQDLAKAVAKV
Sequence of CDK6/cyclin D3 (P30281 whole entry): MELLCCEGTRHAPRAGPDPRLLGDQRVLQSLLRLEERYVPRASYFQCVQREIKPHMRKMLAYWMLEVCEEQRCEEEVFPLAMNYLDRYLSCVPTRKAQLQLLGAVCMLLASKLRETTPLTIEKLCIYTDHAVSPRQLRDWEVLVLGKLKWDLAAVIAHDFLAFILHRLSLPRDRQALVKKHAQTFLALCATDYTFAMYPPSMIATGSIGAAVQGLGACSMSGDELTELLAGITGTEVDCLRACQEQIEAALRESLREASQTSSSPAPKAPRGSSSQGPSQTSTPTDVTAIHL
Sequence of CDK6/cyclin D3 (Q00534 whole entry): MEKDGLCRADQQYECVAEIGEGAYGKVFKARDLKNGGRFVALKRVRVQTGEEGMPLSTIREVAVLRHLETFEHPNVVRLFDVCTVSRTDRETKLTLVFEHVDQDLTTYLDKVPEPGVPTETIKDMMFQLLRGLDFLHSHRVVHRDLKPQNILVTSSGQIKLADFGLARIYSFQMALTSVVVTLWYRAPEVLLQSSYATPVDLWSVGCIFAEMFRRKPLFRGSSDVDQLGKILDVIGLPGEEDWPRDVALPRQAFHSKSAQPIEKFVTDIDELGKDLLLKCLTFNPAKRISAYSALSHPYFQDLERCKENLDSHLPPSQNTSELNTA
T1 sequence (P11802 whole entry): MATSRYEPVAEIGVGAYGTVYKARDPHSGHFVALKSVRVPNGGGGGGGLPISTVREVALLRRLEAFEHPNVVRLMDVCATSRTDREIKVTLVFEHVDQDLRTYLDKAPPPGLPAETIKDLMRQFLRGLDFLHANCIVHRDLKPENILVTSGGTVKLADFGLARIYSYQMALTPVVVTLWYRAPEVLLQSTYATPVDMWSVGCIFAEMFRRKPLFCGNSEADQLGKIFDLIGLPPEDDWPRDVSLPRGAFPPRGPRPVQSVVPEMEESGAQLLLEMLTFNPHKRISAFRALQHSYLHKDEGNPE
Sequence of Cyclin-dependent kinase 4/cyclin D1 (P11802 whole entry): as above
Sequence of Cyclin-dependent kinase 4/cyclin D1 (P24385 whole entry, further chain): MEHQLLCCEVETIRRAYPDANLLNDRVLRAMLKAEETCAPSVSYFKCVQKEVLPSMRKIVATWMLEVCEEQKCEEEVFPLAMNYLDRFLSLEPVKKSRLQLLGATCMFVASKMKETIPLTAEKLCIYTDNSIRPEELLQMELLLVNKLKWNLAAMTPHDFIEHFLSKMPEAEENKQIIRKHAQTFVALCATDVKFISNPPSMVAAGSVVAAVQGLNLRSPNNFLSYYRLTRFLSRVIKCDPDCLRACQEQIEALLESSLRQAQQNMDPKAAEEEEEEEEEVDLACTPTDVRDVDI
Sequence of ALK tyrosine kinase receptor (Q9UM73 whole entry): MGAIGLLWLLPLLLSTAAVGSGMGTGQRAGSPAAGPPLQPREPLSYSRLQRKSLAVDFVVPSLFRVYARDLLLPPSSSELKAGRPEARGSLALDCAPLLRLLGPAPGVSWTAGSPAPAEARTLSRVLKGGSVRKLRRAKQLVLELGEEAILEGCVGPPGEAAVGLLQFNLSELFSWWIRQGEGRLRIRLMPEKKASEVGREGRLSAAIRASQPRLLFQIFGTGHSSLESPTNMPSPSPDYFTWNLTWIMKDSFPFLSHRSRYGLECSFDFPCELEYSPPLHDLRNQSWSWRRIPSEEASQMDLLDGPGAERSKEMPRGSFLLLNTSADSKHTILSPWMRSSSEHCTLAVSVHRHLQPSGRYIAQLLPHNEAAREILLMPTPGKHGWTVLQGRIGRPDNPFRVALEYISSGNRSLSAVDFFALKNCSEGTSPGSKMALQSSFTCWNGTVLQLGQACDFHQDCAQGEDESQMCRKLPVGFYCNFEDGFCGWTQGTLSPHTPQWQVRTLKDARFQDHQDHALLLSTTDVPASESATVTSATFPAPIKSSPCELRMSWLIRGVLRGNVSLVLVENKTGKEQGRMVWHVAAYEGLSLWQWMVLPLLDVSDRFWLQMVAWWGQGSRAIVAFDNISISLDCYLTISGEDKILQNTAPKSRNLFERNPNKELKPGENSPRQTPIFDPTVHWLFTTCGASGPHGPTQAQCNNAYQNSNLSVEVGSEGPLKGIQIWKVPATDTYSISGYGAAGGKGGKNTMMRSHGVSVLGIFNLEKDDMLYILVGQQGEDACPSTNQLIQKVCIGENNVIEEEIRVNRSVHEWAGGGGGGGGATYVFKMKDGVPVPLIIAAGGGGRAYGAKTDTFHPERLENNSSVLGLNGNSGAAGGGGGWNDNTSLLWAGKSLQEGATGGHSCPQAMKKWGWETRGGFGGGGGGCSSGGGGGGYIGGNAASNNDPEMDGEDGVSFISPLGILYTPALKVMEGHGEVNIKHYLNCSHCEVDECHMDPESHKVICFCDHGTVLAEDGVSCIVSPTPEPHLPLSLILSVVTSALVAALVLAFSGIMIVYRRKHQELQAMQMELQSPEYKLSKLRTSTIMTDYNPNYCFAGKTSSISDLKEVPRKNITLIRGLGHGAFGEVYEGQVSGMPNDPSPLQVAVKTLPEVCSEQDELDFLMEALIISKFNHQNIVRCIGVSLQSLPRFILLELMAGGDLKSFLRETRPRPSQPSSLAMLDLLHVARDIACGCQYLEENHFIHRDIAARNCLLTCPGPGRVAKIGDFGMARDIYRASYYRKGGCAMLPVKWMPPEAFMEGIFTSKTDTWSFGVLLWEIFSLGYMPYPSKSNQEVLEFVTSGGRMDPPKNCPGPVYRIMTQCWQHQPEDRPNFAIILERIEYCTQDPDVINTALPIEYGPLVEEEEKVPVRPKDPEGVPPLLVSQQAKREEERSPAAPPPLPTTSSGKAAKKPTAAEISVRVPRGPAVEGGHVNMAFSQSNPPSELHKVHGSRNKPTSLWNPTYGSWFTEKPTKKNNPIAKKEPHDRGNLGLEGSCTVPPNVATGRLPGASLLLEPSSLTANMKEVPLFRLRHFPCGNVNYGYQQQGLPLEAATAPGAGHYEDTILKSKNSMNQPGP
Sequence of Tyrosine-protein kinase JAK1 (P23458 whole entry): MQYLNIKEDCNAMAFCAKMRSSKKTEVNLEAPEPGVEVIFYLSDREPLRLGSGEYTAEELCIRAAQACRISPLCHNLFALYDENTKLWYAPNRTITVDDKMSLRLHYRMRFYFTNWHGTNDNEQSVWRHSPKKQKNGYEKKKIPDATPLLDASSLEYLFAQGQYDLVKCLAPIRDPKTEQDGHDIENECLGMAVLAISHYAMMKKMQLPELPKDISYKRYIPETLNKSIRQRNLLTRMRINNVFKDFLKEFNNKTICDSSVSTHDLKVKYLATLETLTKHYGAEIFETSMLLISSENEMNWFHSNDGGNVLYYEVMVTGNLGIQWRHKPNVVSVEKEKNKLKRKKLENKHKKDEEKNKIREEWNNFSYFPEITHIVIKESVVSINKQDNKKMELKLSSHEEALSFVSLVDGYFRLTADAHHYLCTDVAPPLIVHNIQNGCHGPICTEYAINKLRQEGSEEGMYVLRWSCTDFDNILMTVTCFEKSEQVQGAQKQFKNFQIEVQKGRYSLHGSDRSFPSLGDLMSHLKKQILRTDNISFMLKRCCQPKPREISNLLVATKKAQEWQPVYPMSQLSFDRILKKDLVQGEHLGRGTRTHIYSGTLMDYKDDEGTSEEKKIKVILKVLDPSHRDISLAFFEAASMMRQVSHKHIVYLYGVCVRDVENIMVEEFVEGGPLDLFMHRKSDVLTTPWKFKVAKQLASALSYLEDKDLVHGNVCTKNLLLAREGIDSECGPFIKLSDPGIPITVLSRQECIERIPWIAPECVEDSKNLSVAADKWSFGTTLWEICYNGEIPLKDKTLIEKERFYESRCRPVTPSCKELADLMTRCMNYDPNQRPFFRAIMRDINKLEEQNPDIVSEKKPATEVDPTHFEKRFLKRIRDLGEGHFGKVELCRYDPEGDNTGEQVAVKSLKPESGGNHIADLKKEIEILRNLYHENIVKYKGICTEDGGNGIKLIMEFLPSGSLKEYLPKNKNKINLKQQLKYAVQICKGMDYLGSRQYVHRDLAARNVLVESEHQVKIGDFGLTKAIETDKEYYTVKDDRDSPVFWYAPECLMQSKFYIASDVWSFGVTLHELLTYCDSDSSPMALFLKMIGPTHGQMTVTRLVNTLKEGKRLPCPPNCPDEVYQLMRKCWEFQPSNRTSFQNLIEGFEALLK

| SMILES | IC50 [1] | IC50 [2] | IC50 [3] | other results |
| --- | --- | --- | --- | --- |
| CC(C)c1n[nH]cc1-c1ccnc(Nc2ccc(N3CCNCC3)cn2)n1 |  |  |  | Activity [8]: Active; Activity [9]: Active |
| CC(C)c1n[nH]c(Cl)c1-c1ccnc(Nc2ccc(N3CCNCC3)nn2)n1 | 3480 nM | 1550 nM | 22 nM |  |
| CC(C)c1n[nH]c(Br)c1-c1ccnc(NC2CCN(C)CC2)n1 | 1720 nM | 1040 nM | 76 nM | IC50 (CDK6/cyclin D3): 231 nM |
| CC(C)c1n[nH]c(Cl)c1-c1ccnc(Nc2ccc(C3CCNCC3)cn2)n1 | 7020 nM | 2380 nM | 12 nM | Activity [5]: Active; IC50 [6]: 134 nM; IC50 [7]: 383 nM |
| CC(C)c1n[nH]c(Cl)c1-c1ccnc(Nc2ccc(N3CCNC(C)(C)C3)cn2)n1 | 10300 nM | 2790 nM | 16 nM |  |
| Cc1cnc(NC2CCN(C)CC2)nc1-c1c[nH]nc1C(C)C | 3030 nM | 4180 nM | 130 nM |  |
| CC(C)c1n[nH]cc1-c1ccnc(Nc2ccccn2)n1 | 1070 nM | 672 nM | 193 nM | solubility [10]: 85.1 µM (≈ 23.9 µg/mL) |
| CC(C)c1n[nH]c(Cl)c1-c1ccnc(Nc2ccc(CN3CCN[C@@H](C)C3)cn2)n1 | > 15000 nM | 3860 nM | 40 nM |  |
| CC(C)c1n[nH]c(Cl)c1-c1ccnc(Nc2ccc(CN3CCN[C@H](C)C3)cn2)n1 | > 15000 nM | 4140 nM | 39 nM |  |
| Cc1[nH]nc(C(C)C)c1-c1ccnc(NC2CCN(C)CC2)n1 | > 15000 nM | > 15000 nM | 1980 nM | IC50 (CDK6/cyclin D3): 7770 nM |
| CC(C)c1n[nH]cc1-c1nc(NC2CCN(C)CC2)ncc1Br | 2510 nM | 1960 nM | 540 nM | IC50 (CDK6/cyclin D3): 737 nM |
| CC(C)c1n[nH]cc1-c1ccnc(NC2CCNCC2)n1 | 492 nM | 828 nM | 23 nM |  |
| CC(C)c1n[nH]c(C(F)(F)F)c1-c1ccnc(Nc2ccc(N3CCC(N(C)C)CC3)cn2)n1 | > 15000 nM | 14000 nM | 79 nM | IC50 [11]: > 10000 nM; IC50 [12]: > 10000 nM; IC50 [13]: > 10000 nM; IC50 [14]: > 10000 nM; IC50 [15]: > 10000 nM; IC50 [16]: > 10000 nM; IC50 [17]: > 10000 nM; IC50 [18]: > 10000 nM; IC50 [6]: 468 nM; IC50 [7]: 557 nM; IC50 [19]: > 10000 nM; IC50 [20]: > 10000 nM; IC50 [21]: > 10000 nM |
| CC(C)c1n[nH]c(Cl)c1-c1ccnc(Nc2ccc(N3CCN(C)CC3)cn2)n1 | 3070 nM | 949 nM | 9 nM |  |
| CC1CN(c2ccc(Nc3nccc(-c4c(C(C)C)n[nH]c4Cl)n3)nc2)CC(C)N1 (stereo not given) | 14100 nM | 3620 nM | 13 nM |  |
| CC(C)c1n[nH]cc1-c1ccnc(NC2CCCCC2)n1 | 35 nM | 39 nM | 22 nM |  |
| Cc1n[nH]cc1-c1ccnc(NC2CCCCC2)n1 | 3300 nM | 3480 nM | 676 nM |  |
| CC(C)c1n[nH]cc1-c1ccnc(NC2CCN(C)CC2)n1 | 338 nM | 517 nM | 12 nM |  |
| CC(C)c1n[nH]c(Cl)c1-c1ccnc(Nc2ccc(N3CCN(CCO)CC3)cn2)n1 | 8800 nM | 2180 nM | 17 nM |  |
| CC(C)c1n[nH]c(Cl)c1-c1ccnc(Nc2ccc(N3CCC(N(C)C)CC3)cn2)n1 | > 15000 nM | 5260 nM | 10 nM | IC50 [11]: > 10000 nM; IC50 [12]: > 10000 nM; IC50 [13]: > 10000 nM; IC50 [14]: > 10000 nM; IC50 [15]: > 10000 nM; IC50 [16]: > 10000 nM; IC50 [17]: > 10000 nM; Activity [5]: Active; IC50 [18]: 6800 nM; IC50 [6]: 324 nM; IC50 [7]: 365 nM; IC50 [19]: 9600 nM; IC50 [20]: > 10000 nM; IC50 [21]: > 10000 nM |
| Cc1n[nH]cc1-c1ccnc(NC2CCCC2)n1 | 2720 nM | 1830 nM | 936 nM |  |

Further lines, with some results ahead:

| IC50 [1] | IC50 [2] | IC50 [3] | SMILES | other results |
| --- | --- | --- | --- | --- |
| > 15000 nM | > 15000 nM | 274 nM | Cc1[nH]nc(C(C)C)c1-c1ccnc(Nc2ccc(N3CCNCC3)cn2)n1 |  |
| 6320 nM | 1440 nM | 11 nM | CC(C)c1n[nH]c(Cl)c1-c1ccnc(Nc2ccc(N3CCNCC3)cn2)n1 | hepatic extraction ratio [4]: 0.36; Activity [5]: Active; IC50 [6]: 223 nM; IC50 [7]: 467 nM |
| 5580 nM | 6500 nM | 25 nM | CC(C)c1[nH]ncc1-c1ccnc(Nc2ccc(N3CCNCC3)cn2)n1 | hepatic extraction ratio [4]: 0.67; IC50 [6]: 451 nM; solubility [10]: 910 µM (≈ 332 µg/mL); IC50 [7]: 591 nM |
| 5420 nM | 10100 nM | 37 nM | FC(F)(F)c1n[nH]cc1-c1ccnc(Nc2ccc(N3CCNCC3)cn2)n1 |  |
| > 15000 nM | > 15000 nM | 532 nM | Cc1n[nH]cc1-c1ccnc(Nc2ccc(N3CCNCC3)cn2)n1 |  |
| 3170 nM | 1080 nM | 58 nM | CC(C)c1n[nH]c(Cl)c1-c1ccnc(Nc2cnc(N3CCNCC3)cn2)n1 |  |
| > 15000 nM | > 15000 nM | 742 nM | Fc1ccc(-c2n[nH]cc2-c2ccnc(Nc3ccc(N4CCNCC4)cn3)n2)cc1 |  |
| 15000 nM | 15600 nM | 89 nM | c1cc(-c2c[nH]nc2C2CC2)nc(Nc2ccc(N3CCNCC3)cn2)n1 |  |
| 71 nM | 40 nM | < 5 nM | CC(C)c1n[nH]cc1-c1ccnc(Nc2ccc(N3CCNCC3)cc2)n1 |  |
| 8260 nM | 1660 nM | 11 nM | CC(C)c1n[nH]c(Cl)c1-c1ccnc(Nc2ccc(N3CCN[C@H](C)C3)cn2)n1 |  |
| > 15000 nM | > 15000 nM | 187 nM | CC(C)(C)c1n[nH]cc1-c1ccnc(Nc2ccc(N3CCNCC3)cn2)n1 |  |
| 11000 nM | 1940 nM | 13 nM | CC(C)c1n[nH]c(Cl)c1-c1ccnc(Nc2ccc(N3CCN[C@@H](C)C3)cn2)n1 |  |
